Measured values published in ChEMBL document CHEMBL3593173, “Discovery of novel N-(5-(tert-butyl)isoxazol-3-yl)-N'-phenylurea analogs as potent FLT3 inhibitors and evaluation of their activity against acute myeloid leukemia in vitro and in vivo” (Bioorg Med Chem, 2015).
Converted amounts (≈) assume the structure as drawn. The source made the active and inactive calls. The rule behind the calls is not given here.

Key:
[1] = Growth inhibition of human A875 cells incubated for 72 hrs by MTT assay; format: functional, cell-based; settings: A875, 72 h
How it was run: (§1)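 Non-leukemia lines were grown in RPMI 1640 or DMEM with 10% FBS at 37 °C in 5% CO₂. Cells were seeded at 2–5 × 10³ per well and incubated 24 h, then treated with diluted inhibitors for 72 h. MTT was added for 2–4 h, formazan was dissolved in DMSO, and OD was read at 570 nm to derive IC50.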

[2] = Solubility in MeOH solution; format: physicochemical
Rattus norvegicus = assay: Volume of distribution at steady state in Sprague-Dawley rat at 30 mg/kg, po after 15 mins to 24 hrs by HPLC method; format: ADME, organism-based; settings: in vivo
How it was run: (§2)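 Sprague–Dawley rats (n = 3) fasted overnight, then given a single 30 mg/kg oral gavage dose in 25% PEG400, 5% DMSO and 70% distilled water. Heparinized blood was drawn at 15 min, 30 min, 1, 2, 4, 6, 12 and 24 h, and plasma was separated by centrifugation. Plasma levels were measured by liquid–liquid extraction and HPLC.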

MV4-11 [3] = assay: Induction of apoptosis in human MV4-11 cells assessed as early apoptotic cells level at 1 nM incubated for 48 hrs by Annexin V-FITC labeling based flow cytometry (reference value: 3.54%); format: functional
MV4-11 [4] = assay: Induction of apoptosis in human MV4-11 cells assessed as viable cells at 1 nM incubated for 48 hrs by Annexin V-FITC labeling based flow cytometry (reference value: 86.1%); format: functional; settings: MV4-11, 48 h, read-out: Activity
MV4-11 [5] = assay: Antitumor activity against FLT3-ITD bearing human MV4-11 cells xenografted in orally dosed NOD-SCID mouse assessed as tumor growth inhibition; format: functional, organism-based
How it was run: (§3)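 MV4-11 cells in exponential growth were washed three times in serum-free medium, resuspended at 1 × 10⁸ cells/mL and injected subcutaneously into NOD-SCID mice aged 5–6 weeks. At 100–200 mm³, tumors were randomized into 4 groups of 6. Dosing was 10, 30 or 60 mg/kg/d, or vehicle (25% PEG400 plus 5% DMSO in water), by oral gavage once daily. Tumor volume was measured every 3 days, and body weight and toxicity signs were monitored.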

[6] = Cmax in Sprague-Dawley rat at 30 mg/kg, po after 15 mins to 24 hrs by HPLC method; format: ADME, organism-based; design: dose 30 mg/kg, route oral; settings: in vivo; how it was run: as §2
MV4-11 [7] = assay: Effect on FLT3 protein expression in human MV4-11 cells at 1 to 100 nM incubated for 2 hrs by Western blotting method; format: cell-based; settings: mv4-11, 2 h, 0.1 µM
How it was run: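 MV4-11 cells were treated with increasing concentrations for 2 h at 37 °C, washed in ice-cold PBS and lysed in RIPA buffer with 1% protease cocktail. Lysates were cleared at 13,000 rpm for 15 min at 4 °C, run on 5–10% polyacrylamide gels and transferred to PVDF. Blots were probed with anti-FLT3, anti-p-FLT3 and anti-β-actin, then an HRP secondary antibody.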

MV4-11 [8] = assay: Antitumor activity against FLT3-ITD bearing human MV4-11 cells xenografted in NOD-SCID mouse assessed as tumor growth inhibition at 10 mg/kg/day, po; format: functional; settings: MV4-11, po, read-out: TGI; how it was run: as §3
MV4-11 [9] = assay: Induction of apoptosis in human MV4-11 cells assessed as necrotic cells level at 100 nM incubated for 48 hrs by Annexin V-FITC labeling based flow cytometry (reference value: 3.76%); format: functional
Mus musculus [10] = assay: Toxicity in FLT3-ITD bearing human MV4-11 cells xenografted NOD-SCID mouse assessed as induction of body weight loss at 10 to 60 mg/kg/day, po; format: organism-based; settings: in vivo; how it was run: as §3
MV4-11 [11] = assay: Antitumor activity against FLT3-ITD bearing human MV4-11 cells xenografted in NOD-SCID mouse assessed as tumor growth inhibition at 30 mg/kg/day, po; format: functional; settings: MV4-11, po, read-out: TGI; how it was run: as §3
MV4-11 [12] = assay: Induction of apoptosis in human MV4-11 cells assessed as late apoptotic cells level at 10 nM incubated for 48 hrs by Annexin V-FITC labeling based flow cytometry (reference value: 6.61%); format: functional
MCF7 = assay: Growth inhibition of human MCF7 cells incubated for 72 hrs by MTT assay; format: functional, cell-based; settings: MCF7, 72 h; how it was run: as §1
MV4-11 [13] = assay: Growth inhibition of FLT3-ITD bearing human MV4-11 cells incubated for 72 hrs by MTT assay; format: functional, cell-based; settings: MV4-11, 72 h
How it was run: (§4)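 Leukemia cells were grown with 10% FBS at 37 °C in 5% CO₂; MV4-11 was kept in IMDM. Cells were seeded at 1–4 × 10⁴ per well, and an equal volume of medium containing increasing inhibitor concentrations was added. MTT was added for 2–4 h, formazan was dissolved in DMSO, and OD was read at 570 nm to derive IC50.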

MV4-11 [14] = assay: Induction of apoptosis in FLT3-ITD bearing human MV4-11 cells xenografted in NOD-SCID mouse at 60 mg/kg/day, po qd for 7 days by TUNEL assay
MV4-11 [15] = assay: Inhibition of cell proliferation of FLT3-ITD bearing human MV4-11 cells xenografted in NOD-SCID mouse assessed as reduction in Ki67-positive cells in tumor tissues at 60 mg/kg/day, po qd for 7 days by immunohistochemistry; format: functional, organism-based
How it was run: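 NOD-SCID mice bearing subcutaneous MV4-11 xenografts were dosed at 60 mg/kg/d by oral gavage, once daily. Tumors were harvested 7 days later. Proliferation was scored by Ki67 immunostaining and apoptosis by TUNEL staining.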

MV4-11 [16] = assay: Induction of apoptosis in human MV4-11 cells assessed as necrotic cells level at 1 nM incubated for 48 hrs by Annexin V-FITC labeling based flow cytometry (reference value: 3.76%); format: functional
[17] = AUC (0 to 24 hrs) in Sprague-Dawley rat at 30 mg/kg, po after 15 mins to 24 hrs by HPLC method; format: ADME, organism-based; design: dose 30 mg/kg, time < 24 hr, route oral; settings: in vivo; how it was run: as §2
MV4-11 [18] = assay: Induction of apoptosis in human MV4-11 cells incubated for 48 hrs by Annexin V-FITC labeling based flow cytometry; format: functional, cell-based
Jurkat = assay: Growth inhibition of human Jurkat cells incubated for 72 hrs by MTT assay; format: functional, cell-based; how it was run: as §4
Mus musculus [19] = assay: Toxicity in FLT3-ITD bearing human MV4-11 cells xenografted NOD-SCID mouse assessed as induction of toxicity signs at 10 to 60 mg/kg/day, po; format: organism-based; settings: in vivo; how it was run: as §3
MV4-11 [20] = assay: Induction of apoptosis in human MV4-11 cells assessed as necrotic cells level at 10 nM incubated for 48 hrs by Annexin V-FITC labeling based flow cytometry (reference value: 3.76%); format: functional
[21] = Growth inhibition of human PANC1 cells incubated for 72 hrs by MTT assay; format: functional, cell-based; settings: PANC-1, 72 h; how it was run: as §1
THP-1 = assay: Growth inhibition of human THP1 cells incubated for 72 hrs by MTT assay; format: functional, cell-based; settings: THP-1, 72 h; how it was run: as §4
MV4-11 [22] = assay: Induction of apoptosis in human MV4-11 cells assessed as late apoptotic cells level at 100 nM incubated for 48 hrs by Annexin V-FITC labeling based flow cytometry (reference value: 6.61%); format: functional
U-937 = assay: Growth inhibition of human U937 cells incubated for 72 hrs by MTT assay; format: functional, cell-based; settings: U-937, 72 h; how it was run: as §4
MV4-11 [23] = assay: Induction of apoptosis in human MV4-11 cells assessed as viable cells at 10 nM incubated for 48 hrs by Annexin V-FITC labeling based flow cytometry (reference value: 86.1%); format: functional; settings: MV4-11, 48 h, read-out: Activity

**Q.** With `COc1ccn2cc(-c3ccc(NC(=O)Nc4cc(C(C)(C)C)on4)cc3)nc2c1` as the molecule, how does the IC50 [1] read?
**A.** The IC50 was > 20 µM.

**Q.** What about the solubility [2] of the same molecule?
**A.** Its solubility is 7460 µg/mL (≈ 18.4 mM).

**Q.** And the Vdss (Rattus norvegicus)?
**A.** The Vdss was 14.12 L/kg.

**Q.** And the Activity (MV4-11 [3])?
**A.** The Activity was 3.86%.

**Q.** What about the viability at 0.001 µM (MV4-11 [4]) of the same molecule?
**A.** Its viability at 0.001 µM is 78.7%.

**Q.** What about the TGI (MV4-11 [5]) of the same molecule?
**A.** Its TGI is “Dose-dependent effect”.

**Q.** What about the Cmax [6] of the same molecule?
**A.** The Cmax was 3290 ng/mL.

**Q.** And the Activity (MV4-11 [7])?
**A.** The Activity was “Non-toxic”.

**Q.** What about the inhibition in vivo at 10 mg/kg/day (MV4-11 [8]) of the same molecule?
**A.** Its inhibition in vivo at 10 mg/kg/day is 51%.

**Q.** What about the Activity (MV4-11 [9]) of the same molecule?
**A.** The Activity was 15.3%.

**Q.** What about the Activity (Mus musculus [10]) of the same molecule?
**A.** Its Activity is “Non-toxic”.

**Q.** And the inhibition in vivo at 30 mg/kg/day (MV4-11 [11])?
**A.** The inhibition in vivo at 30 mg/kg/day was 87%.

**Q.** And the Activity (MV4-11 [12])?
**A.** The Activity was 18.6%.

**Q.** What about the IC50 (MCF7) of the same molecule?
**A.** Its IC50 is > 20 µM.

**Q.** What about the IC50 (MV4-11 [13]) of the same molecule?
**A.** Its IC50 is 0.003 µM.

**Q.** And the Activity (MV4-11 [14])?
**A.** The Activity was “Active”.

**Q.** What about the inhibition (MV4-11 [15]) of the same molecule?
**A.** The inhibition was “Active”.

**Q.** What about the Activity (MV4-11 [16]) of the same molecule?
**A.** The Activity was 5.34%.

**Q.** What about the AUC(0-t) at 24 h [17] of the same molecule?
**A.** The AUC(0-t) at 24 h was 14300 ng·h/mL.

**Q.** And the Activity (MV4-11 [18])?
**A.** The Activity was “Dose-dependent effect”.

**Q.** And the IC50 (Jurkat)?
**A.** Its IC50 is > 20 µM.

**Q.** And the Activity (Mus musculus [19])?
**A.** Its Activity is “Non-toxic”.

**Q.** What about the Activity (MV4-11 [20]) of the same molecule?
**A.** The Activity was 10.8%.

**Q.** And the IC50 [21]?
**A.** Its IC50 is > 20 µM.

**Q.** What about the IC50 (THP-1) of the same molecule?
**A.** Its IC50 is 3.37 µM.

**Q.** And the Activity (MV4-11 [22])?
**A.** Its Activity is 23%.

**Q.** What about the IC50 (U-937) of the same molecule?
**A.** Its IC50 is > 20 µM.

**Q.** What about the viability at 0.01 µM (MV4-11 [23]) of the same molecule?
**A.** The viability at 0.01 µM was 63.2%.
